From ChEMBL document CHEMBL3259519, “Targeting triple-negative breast cancer cells with 6,7-bis(hydroxymethyl)-1H,3H-pyrrolo[1,2-c]thiazoles” (Eur J Med Chem, 2014)
Each block holds one molecule with its values, some of them ahead of it. Active and inactive are the calls of the source. No cut-off for these calls is given here.

Tests used:
MCF7 [1] = assay: Induction of DNA strand break in human MCF7 cells expressing ER and BRCA2 at IC50 after 48 hrs by alkaline comet assay; format: functional, cell-based
In short: (§1)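 5x10^5 cells got IC50 or 3x IC50 for 48 h (DMSO 0.1%); H2O2-treated cells served as positive control. Cells in 1% low-melt agarose went onto slides precoated with normal-melt agarose. Slides were lysed overnight in alkaline buffer (2.5 M NaCl, EDTA, Tris, DMSO, Triton X-100). Electrophoresis ran in 300 mM NaOH/1 mM EDTA (pH>13) at 25 V for 15 min. Slides were neutralized in Tris pH 7.4 and stained with 25 µg/mL ethidium bromide for fluorescence microscopy.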

MCF7 [2] = assay: Induction of DNA strand break in human MCF7 cells expressing ER and BRCA2 at 3 x IC50 after 48 hrs by alkaline comet assay; format: functional, cell-based; in short: as §1
HCC1806 [3] = assay: Induction of DNA strand break in ER, PR, HER2-deficient human HCC1806 cells at IC50 after 48 hrs by alkaline comet assay; format: functional, cell-based; in short: as §1
HCC1806 [4] = assay: Induction of DNA strand break in ER, PR, HER2-deficient human HCC1806 cells at 3 x IC50 after 48 hrs by alkaline comet assay; format: functional, cell-based; in short: as §1
HCC1806 [5] = assay: Antiproliferative activity against ER, PR, HER2-deficient human HCC1806 cells as growth inhibition after 24 hrs by MTT assay; format: functional, cell-based; conditions: HCC1806, 24 h
In short: (§2)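 Cells were seeded at 2x10^4/well and left to attach overnight. Compounds in DMSO were diluted in medium and applied for 24, 48, 72 or 96 h. Cells were then PBS-washed and given 0.5 mg/mL MTT (pH 7.4) at 37 °C for 4 h. Formazan was dissolved in acid isopropanol. IC50 came from dose-response curves by exponential decay fitting (r2>0.9), with 95% CI.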

HCC1806 [6] = assay: Antiproliferative activity against ER, PR, HER2-deficient human HCC1806 cells as growth inhibition after 48 hrs by MTT assay; format: functional, cell-based; conditions: HCC1806, 48 h; in short: as §2
HCC1806 [7] = assay: Antiproliferative activity against ER, PR, HER2-deficient human HCC1806 cells as growth inhibition after 72 hrs by MTT assay; format: functional, cell-based; conditions: HCC1806, 72 h; in short: as §2
HCC1806 [8] = assay: Antiproliferative activity against ER, PR, HER2-deficient human HCC1806 cells as growth inhibition after 96 hrs by MTT assay; format: functional, cell-based; conditions: HCC1806, 96 h; in short: as §2
HCC1954 [9] = assay: Antiproliferative activity against human HCC1954 cells expressing HER2 assessed as growth inhibition after 24 hrs by MTT assay; format: functional, cell-based; conditions: HCC1954, 24 h; in short: as §2
HCC1954 [10] = assay: Antiproliferative activity against human HCC1954 cells expressing HER2 assessed as growth inhibition after 48 hrs by MTT assay; format: functional, cell-based; conditions: HCC1954, 48 h; in short: as §2
HCC1954 [11] = assay: Antiproliferative activity against human HCC1954 cells expressing HER2 assessed as growth inhibition after 72 hrs by MTT assay; format: functional, cell-based; conditions: HCC1954, 72 h; in short: as §2
HCC1954 [12] = assay: Antiproliferative activity against human HCC1954 cells expressing HER2 assessed as growth inhibition after 96 hrs by MTT assay; format: functional, cell-based; conditions: HCC1954, 96 h; in short: as §2
MCF7 [13] = assay: Cytotoxicity against human MCF7 cells expressing ER and BRCA2 assessed as reduction of survival factor at IC50 incubated for 48 hrs measured after 12 days by crystal violet staining-based clonogenic assay; format: functional, cell-based
HCC1806 [14] = assay: Cytotoxicity against ER, PR, HER2-deficient human HCC1806 cells as reduction of survival factor at IC50 incubated for 48 hrs measured after 12 days by crystal violet staining-based clonogenic assay; format: functional
MCF7 [15] = assay: Cytotoxicity against human MCF7 cells expressing ER and BRCA2 assessed as reduction of total protein content at IC50 after 48 hrs by SRB assay relative to control; format: functional; design: scale not given: the % may be the effect or the level left
HCC1806 [16] = assay: Cytotoxicity against ER, PR, HER2-deficient human HCC1806 cells as reduction of total protein content at IC50 incubated for 48 hrs by SRB assay relative to control; format: functional; design: scale not given: the % may be the effect or the level left
MCF7 [17] = assay: Induction of apoptosis in human MCF7 cells expressing ER and BRCA2 assessed as decrease in viable cells at IC50 after 48 hrs by Annexin V/propidium iodide staining-based flow cytometry relative to control; format: functional
In short: (§3)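 2x10^6 cells were attached overnight, then given IC50 for 48 h (DMSO 0.1%). PBS-washed cells were stained with Annexin V-FITC and PI in binding buffer for 15 min at 4 °C in the dark. Flow cytometry used 488 nm excitation. Cells were gated as viable, apoptotic, late apoptotic/necrotic or necrotic, reported as mean ± SD (n≥5).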

HCC1806 [18] = assay: Induction of apoptosis in triple negative ER, PR, HER2-deficient human HCC1806 cells assessed as increase of late apoptotic/nectrotic cells at IC50 after 48 hrs by Annexin V/propidium iodide staining-based flow cytometry relative to control; format: functional, cell-based; in short: as §3
HCC1806 [19] = assay: Induction of apoptosis in triple negative ER, PR, HER2-deficient human HCC1806 cells assessed as decrease of viable cells at IC50 after 48 hrs by Annexin V/propidium iodide staining-based flow cytometry relative to control; format: functional; in short: as §3
MCF7 [20] = assay: Induction of apoptosis in human MCF7 cells expressing ER and BRCA2 assessed as increase of late apoptotic/nectrotic cells at IC50 after 48 hrs by Annexin V/propidium iodide staining-based flow cytometry relative to control; format: functional, cell-based; in short: as §3
MCF7 [21] = assay: Induction of apoptosis in human MCF7 cells expressing ER and BRCA2 assessed as increase of necrotic cells at IC50 after 48 hrs by Annexin V/propidium iodide staining-based flow cytometry relative to control; format: functional, cell-based; in short: as §3
HCC1806 [22] = assay: Induction of apoptosis in triple negative ER, PR, HER2-deficient human HCC1806 cells assessed as increase of necrotic cells at IC50 after 48 hrs by Annexin V/propidium iodide staining-based flow cytometry relative to control; format: functional, cell-based; in short: as §3
MCF7 [23] = assay: Cell cycle arrest in human MCF7 cells expressing ER and BRCA2 assessed as decrease in accumulation at G0/G1 phase at IC50 after 48 hrs by propidium staining-based FACS analysis; format: functional
In short: (§4)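 2x10^6 cells were attached overnight, then exposed to IC50 for 48 h (DMSO 0.1%). They were fixed in ice-cold 70% ethanol for 30 min in the dark, PBS-washed and stained with PI/RNase for 15 min at RT. Flow cytometry used 488 nm excitation and a 585/42 filter. Sub-G0, G0/G1, S and G2/M fractions were reported as mean ± SD (n≥5).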

MCF7 [24] = assay: Cell cycle arrest in human MCF7 cells expressing ER and BRCA2 assessed as increase in accumulation at S phase at IC50 after 48 hrs by propidium staining-based FACS analysis; format: functional; in short: as §4
MCF7 [25] = assay: Cell cycle arrest in human MCF7 cells expressing ER and BRCA2 assessed as blockade at G2/M phase at IC50 after 48 hrs by propidium staining-based FACS analysis; format: functional; in short: as §4
HCC1806 [26] = assay: Cell cycle arrest in ER, PR, HER2-deficient human HCC1806 cells as blockade at G0/G1 phase at IC50 after 48 hrs by propidium staining-based FACS analysis; format: functional; in short: as §4
HCC1806 [27] = assay: Cell cycle arrest in ER, PR, HER2-deficient human HCC1806 cells as accumulation at S phase at IC50 after 48 hrs by propidium staining-based FACS analysis; format: functional; in short: as §4
HCC1806 [28] = assay: Cell cycle arrest in ER, PR, HER2-deficient human HCC1806 cells as accumulation at G2/M phase at IC50 after 48 hrs by propidium staining-based FACS analysis; format: functional; in short: as §4
MCF7 [29] = assay: Antiproliferative activity against human MCF7 cells expressing ER and BRCA2 assessed as growth inhibition after 24 hrs by MTT assay; format: functional, cell-based; conditions: MCF7, 24 h; in short: as §2
MCF7 [30] = assay: Antiproliferative activity against human MCF7 cells expressing ER and BRCA2 assessed as growth inhibition after 48 hrs by MTT assay; format: functional, cell-based; conditions: MCF7, 48 h; in short: as §2
MCF7 [31] = assay: Antiproliferative activity against human MCF7 cells expressing ER and BRCA2 assessed as growth inhibition after 72 hrs by MTT assay; format: functional, cell-based; conditions: MCF7, 72 h; in short: as §2
MCF7 [32] = assay: Antiproliferative activity against human MCF7 cells expressing ER and BRCA2 assessed as growth inhibition after 96 hrs by MTT assay; format: functional, cell-based; conditions: MCF7, 96 h; in short: as §2

IC50 (HCC1806 [5]): > 100 µM | IC50 (HCC1806 [6]): 81.4 µM | IC50 (HCC1806 [7]): 51.3 µM | IC50 (HCC1806 [8]): 13.9 µM | IC50 (HCC1954 [9]): 98.2 µM | IC50 (HCC1954 [10]): 27 µM | IC50 (HCC1954 [11]): 26.2 µM | IC50 (HCC1954 [12]): 24.9 µM
SMILES: Cc1c(CO)c(CO)c2n1[C@@H](c1ccccc1)SC2
Activity (MCF7 [1]): Active | Activity (MCF7 [2]): Active | Activity (HCC1806 [3]): Active | Activity (HCC1806 [4]): Active | Activity (MCF7 [13]): Active | Activity (HCC1806 [14]): <2% | Activity (MCF7 [15]): 50% | Activity (HCC1806 [16]): 50% | Activity (MCF7 [17]): 55% | Activity (HCC1806 [18]): Active | Activity (HCC1806 [19]): 60% | Activity (MCF7 [20]): Active | Activity (MCF7 [21]): Active | Activity (HCC1806 [22]): Active | Activity (MCF7 [23]): Active | Activity (MCF7 [24]): Active | Activity (MCF7 [25]): Active | Activity (HCC1806 [26]): Active | Activity (HCC1806 [27]): inactive | Activity (HCC1806 [28]): inactive

IC50 (HCC1806 [5]): 89 µM | IC50 (HCC1806 [6]): 28 µM | IC50 (HCC1806 [7]): 19.4 µM | IC50 (HCC1806 [8]): 12.3 µM | IC50 (HCC1954 [9]): > 100 µM | IC50 (HCC1954 [10]): 84.4 µM | IC50 (HCC1954 [11]): 56.1 µM | IC50 (HCC1954 [12]): 19.2 µM | IC50 (MCF7 [29]): > 100 µM | IC50 (MCF7 [30]): 46.9 µM | IC50 (MCF7 [31]): 32.7 µM | IC50 (MCF7 [32]): 6.6 µM
SMILES: COc1ccc([C@H]2SCc3c(CO)c(CO)c(C)n32)cc1
